As a reminder, the inhibition is how much of the control response was suppressed.

Each structure is given as a SMILES string. Calls of active or inactive are those of the source. The rule behind the calls is not given here.

The text below walks through data of ChEMBL document CHEMBL2440030, “Insights into soluble guanylyl cyclase activation derived from improved heme-mimetics” (J Med Chem, 2013).

The species named for the first experiment is Rattus norvegicus. As to the kind of experiment: Inhibition of soluble guanylyl cyclase in Wistar rat aortic smooth muscle cell assessed as reduction of cGMP accumulation at 1 uM after 15 mins by enzyme immunoassay. A digest of the protocol:
(§1)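 Confluent rat aortic smooth muscle cells were exposed to vehicle or compound (0.01−1 μM) for 15 min, alone or together with 1 μM BAY 58-2667. cGMP was then extracted and quantified. Values are means ± SEM, n = 4.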
Regarding `O=C(O)CCCC(=O)N(CCc1ccccc1OCc1ccc(CCc2ccccc2)cc1)Cc1ccc(C(=O)O)cc1`, the inhibition is 80%.

Turning to `O=C(O)CCCCC(=O)N(CCc1ccccc1OCc1ccc(CCc2ccccc2)cc1)Cc1ccc(C(=O)O)cc1`, the inhibition amounted to 80%.

As for `O=C(O)CCC(=O)N(CCc1ccccc1OCc1ccc(CCc2ccccc2)cc1)Cc1ccc(C(=O)O)cc1`, the inhibition was 80%.

For another experiment, the species on record is Rattus norvegicus. As to the kind of experiment: Activation of soluble guanylyl cyclase in Wistar rat aortic smooth muscle cell assessed as increase of cGMP accumulation at 1 uM after 15 mins by enzyme immunoassay. The procedure, abridged:
as §1
For the compound `O=C(O)CCCCN(CCc1ccccc1OCc1ccc(-c2ccc(Oc3ccccc3)cc2)cc1)Cc1ccc(C(=O)O)cc1`, the result was Active.

For the compound `O=C(O)CCCCN(CCc1ccccc1OCc1ccc(-c2ccc(OCc3ccccc3)cc2)cc1)Cc1ccc(C(=O)O)cc1`, the outcome was Active.

On to `O=C(O)CCCCCN(CCc1ccccc1OCc1ccc(CCc2ccccc2)cc1)Cc1ccc(C(=O)O)cc1`, for which the outcome was inactive.

In the case of `O=C(O)CCCC(=O)N(CCc1ccccc1OCc1ccc(-c2ccc(OCc3ccccc3)cc2)cc1)Cc1ccc(C(=O)O)cc1`, the outcome was Active.

For `O=C(O)CCCN(CCc1ccccc1OCc1ccc(CCc2ccccc2)cc1)Cc1ccc(C(=O)O)cc1`, the outcome was inactive.

As for `COc1ccc(COc2ccc(-c3ccc(COc4ccccc4CCN(CCCCC(=O)O)Cc4ccc(C(=O)O)cc4)cc3)cc2)cc1`, the result was Active.

For a further experiment, the species on record is Rattus norvegicus. As to the kind of experiment: Activation of soluble guanylyl cyclase in Wistar rat aortic smooth muscle cell assessed as increase of cGMP accumulation after 15 mins by enzyme immunoassay. A digest of the protocol: as §1
With `O=C(O)CCCCN(CCc1ccccc1OCc1ccc(-c2ccc(Oc3ccccc3)cc2)cc1)Cc1ccc(C(=O)O)cc1`, the Activity entry was “Dose-dependent effect”.
